Measurements collected from several papers.
Protocols differ between the studies behind these lines.
Organism: Staphylococcus aureus
Effect on: microbial killing

CN[C@H](CC(C)C)C(=O)N[C@H]1C(=O)N[C@@H](CC(N)=O)C(=O)N[C@H]2C(=O)N[C@H]3C(=O)N[C@H](C(=O)N[C@H](C(=O)O)c4cc(O)cc(O)c4-c4cc3ccc4O)[C@H](O)c3ccc(c(Cl)c3)Oc3cc2cc(c3O[C@@H]2O[C@H](CO)[C@@H](O)[C@H](O)[C@H]2O[C@H]2C[C@](C)(N)[C@H](O)[C@H](C)O2)Oc2ccc(cc2Cl)[C@H]1O
MBC (broth dilution; ATCC6538): 1 µM

COc1cc(NC(C)CCCNC(=O)c2ccncc2C(=O)NCCCC(C)Nc2cc(OC)cc3ccc(C(C)(C)C)nc23)c2nc(C(C)(C)C)ccc2c1.Cl (centres unmarked)
MBC (ATCC43300 MRSA; drug-resistant strain): 10 to 20 µg/mL

N#CC(=Cc1ccccc1O)C1=NC(=O)C(=Cc2cn(-c3ccccc3)nc2-c2ccccc2)S1
MBC (broth dilution): 0.5 µg/mL

C=CCOc1c(C)c(O)c(C(=O)/C=C/c2ccccc2)c(OC)c1C
MBC (broth dilution; ATCC25923): > 5000 µg/mL

CC(=O)NC[C@H]1CN(c2ccc(N3CCOCC3)c(F)c2)C(=O)O1
MBC (broth dilution; ATCC6538): > 64 µM

COc1c(C)c(OC(C)=O)c(C)c(O)c1C(=O)/C=C/c1ccccc1
MBC (broth dilution; ATCC25923): > 5000 µg/mL

O=C(O)CN1C(=O)/C(=C/c2ccc(-c3ccc(N(c4ccccc4)c4ccccc4)cc3)cc2)NC1=S
MBC (broth dilution; ATCC25923): 3.9 µg/mL

CCCCCOc1c(OC)cc(NC(C)CCCNC(=S)NCCCC(C)Nc2cc(OC)c(OCCCCC)c3c(CC)ccnc23)c2nccc(CC)c12.Cl.Cl (centres unmarked)
MBC (ATCC43300 MRSA; drug-resistant strain): 10 to 20 µg/mL

Cc1c(NC(=O)CC2=NC(=O)CS2)c(=O)n(-c2ccccc2)n1C
MBC (broth dilution): 1 µg/mL

O=c1[nH]cc(F)c(=O)[nH]1
MBC (broth dilution; 48 h): 1 µg/mL

COc1c(C)c(OS(=O)(=O)c2ccc3ccccc3c2)c(C)c(OS(=O)(=O)c2ccc3ccccc3c2)c1C(=O)/C=C/c1ccccc1
MBC (broth dilution; ATCC25923): > 5000 µg/mL

O=C1NC(=S)N/C1=C\c1c2ccccc2c(-c2ccc(N(c3ccccc3)c3ccccc3)cc2)c2ccccc12
MBC (broth dilution; ATCC43300): > 1000 µg/mL

CCCCCCCCCCCCCCCC#CC(=O)O
MBC: 15.6 µg/mL

CCCCCCCCCCCC(=O)Oc1c(C)c(O)c(C(=O)/C=C/c2ccccc2)c(OC)c1C
MBC (broth dilution; ATCC25923): > 5000 µg/mL

O=C(O)CN1C(=O)/C(=C/c2c3ccccc3c(-c3ccc(N(c4ccccc4)c4ccccc4)cc3)c3ccccc23)NC1=S
MBC (broth dilution; ATCC6538): > 1000 µg/mL

COc1c(C)c(OC(=O)c2ccc(C)cc2)c(C)c(O)c1C(=O)/C=C/c1ccccc1
MBC (broth dilution; ATCC25923): > 5000 µg/mL

O=C(O)CN1C(=O)/C(=C/c2ccc(-c3ccc(N(c4ccccc4)c4ccccc4)cc3)c3ccccc23)NC1=S
MBC (broth dilution; ATCC43300): > 1000 µg/mL

CCCC(=O)Oc1c(C)c(O)c(C(=O)/C=C/c2ccccc2)c(OC)c1C
MBC (broth dilution; ATCC25923): > 5000 µg/mL

O=C(O)CN1C(=O)/C(=C/c2c3ccccc3c(-c3ccc(N(c4ccccc4)c4ccccc4)cc3)c3ccccc23)SC1=S
MBC (broth dilution; ATCC6538): > 1000 µg/mL

COc1c(C)c(OCc2ccccc2)c(C)c(O)c1C(=O)/C=C/c1ccccc1
MBC (broth dilution; ATCC25923): > 5000 µg/mL

Cc1cc(/C=C2\Sc3ccccc3N2CCCN2CCC(C)CC2)c2ccccc2[n+]1C.[I-]
MBC (ATCC29213): 8 µg/mL

N#CC(=Cc1cn(-c2ccccc2)nc1-c1ccccc1)C1=NC(=O)CS1
MBC (broth dilution): 0.25 µg/mL

O=C1NC(=S)S/C1=C\c1ccc(-c2ccc(N(c3ccccc3)c3ccccc3)cc2)cc1
MBC (broth dilution; ATCC43300): > 1000 µg/mL
